DAGLB inh: diacylglycerol lipase beta (human) inhibition | Q8NCG7 | HEK293T DAGLB membrane lysate, EnzChek fluorogenic substrate | inhibition, % at 5.17 µM | 340,000 compounds, 0.059% hits | AID 504411; in the data active means inhibition above about 34%;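 further: 0% = enzyme with vehicle and 100% = wells lacking enzyme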
TMEM16A act: activators or potentiators of mouse TMEM16A chloride channel; Q8BHY3; HEK293 TMEM16A/YFP-H148Q/I152L, iodide quench fluorescence; stronger effect = lower value; B-score at 10 µM; 340,000 compounds, 0.3% hits;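 active means fluorescence-ratio B-score plate-corrected deviation score at least 3 library SD below zero, with starting fluorescence score within 5 deviations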;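 further: channel opened by trigger with iodide after compound preincubation; score built on the fluorescence ratio of max minus min over baseline; more negative score means more quench and so TMEM16A activation or potentiation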
MT1-MMP act inh: MT1-MMP (human) activation inhibition; GFP/RFP ratio change, % at 20 µM; 360,000 compounds, 0.061% hits; P50281; AID 651647; HT1080 RFP-PRO-GFP cells, GFP/RFP ratio fluorescence, overnight; percent of plate control window, DMSO zero;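 active means GFP/RFP ratio change of at least 30% with cell ATP level not reduced by more than half and red fluorescence within 50% of control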
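Assay system: HT1080 RFP-PRO-GFP cells | Dosing: 20 µM single dose, 1% DMSO | Incubation: Cells overnight before dosing, compound overnight, 37 °C, 5% CO2 | Evaluation: GFP/RFP fluorescence ratio | Control set: DMSO-only wells and HT1080 RFP-L50D-GFP cell wells as references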
TMEM16A inh: inhibitors of mouse TMEM16A calcium-activated chloride channel; HEK293 TMEM16A/YFP iodide influx fluorescence, ionomycin; normalized B-score (activity score, 25-100; higher = stronger inhibition) at 10 µM; 310,000 compounds, 1.2% hits; Q8BHY3;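 active means ratio plate-corrected score three or more library SD toward inhibition, starting fluorescence score within five deviations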;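 further: score derived from kinetic fluorescence span divided by baseline fluorescence per well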
TMEM16A reconf: reconfirmed blocker of mouse TMEM16A calcium-activated chloride channel; inhibition, % at 10 µM; AID 652189; shares compounds with TMEM16A inh; 2,300 compounds, 39% hits; HEK293 TMEM16A/YFP-H148Q, iodide quench fluorescence; ionomycin added to raise cell calcium;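 active means mean duplicate percent inhibition, scaled so buffer wells are 0 and the reference blocker 100, over three buffer SD above buffer mean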
HEK293 Ca mobil: counter-screen for TMEM16A inhibitors: effect on calcium mobilization. 2,300 compounds, 2% hits. TMEM16A/YFP HEK293, Fluo4 calcium mobilization. calcium response (% of ionomycin), % at 10 µM. shares compounds with TMEM16A inh;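 active means duplicate-averaged calcium signal over 20% of the ionomycin maximum, relative to buffer baseline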;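 further: each well's signal is peak minus trough fluorescence divided by its pre-addition baseline; 0% = buffer wells and 100% = ionomycin wells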
YFP-HEK293 quench: counter-screen for TMEM16A inhibitors: effect in parental YFP-HEK293 cells; shares compounds with TMEM16A inh; YFP ratio F(max-min)/F0 at 10 µM; 2,300 tested, under 10 active; iodide YFP quench, ionomycin;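 active means yellow fluorescent protein signal ratio exceeding the buffer control mean by over 5 SD of those controls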;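 further: ratio is mean of duplicate wells from kinetic YFP trace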
ClC-1 rat inh: rat ClC-1 inhibition, TMEM16A specificity screen | shares compounds with TMEM16A inh | CHO ClC-1-YFP, iodide influx fluorescence quench; iodide control reads 0, buffer control 100 | ratio percent, % at 10 µM | 2,300 tested, under 10 active;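 active means duplicate-mean ratio percent above the mean of iodide-only control wells, which defines zero, plus 5 of their SD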;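 further: higher percent means stronger block of ClC-1 iodide influx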
Target sequence (P35524 whole entry, looked up): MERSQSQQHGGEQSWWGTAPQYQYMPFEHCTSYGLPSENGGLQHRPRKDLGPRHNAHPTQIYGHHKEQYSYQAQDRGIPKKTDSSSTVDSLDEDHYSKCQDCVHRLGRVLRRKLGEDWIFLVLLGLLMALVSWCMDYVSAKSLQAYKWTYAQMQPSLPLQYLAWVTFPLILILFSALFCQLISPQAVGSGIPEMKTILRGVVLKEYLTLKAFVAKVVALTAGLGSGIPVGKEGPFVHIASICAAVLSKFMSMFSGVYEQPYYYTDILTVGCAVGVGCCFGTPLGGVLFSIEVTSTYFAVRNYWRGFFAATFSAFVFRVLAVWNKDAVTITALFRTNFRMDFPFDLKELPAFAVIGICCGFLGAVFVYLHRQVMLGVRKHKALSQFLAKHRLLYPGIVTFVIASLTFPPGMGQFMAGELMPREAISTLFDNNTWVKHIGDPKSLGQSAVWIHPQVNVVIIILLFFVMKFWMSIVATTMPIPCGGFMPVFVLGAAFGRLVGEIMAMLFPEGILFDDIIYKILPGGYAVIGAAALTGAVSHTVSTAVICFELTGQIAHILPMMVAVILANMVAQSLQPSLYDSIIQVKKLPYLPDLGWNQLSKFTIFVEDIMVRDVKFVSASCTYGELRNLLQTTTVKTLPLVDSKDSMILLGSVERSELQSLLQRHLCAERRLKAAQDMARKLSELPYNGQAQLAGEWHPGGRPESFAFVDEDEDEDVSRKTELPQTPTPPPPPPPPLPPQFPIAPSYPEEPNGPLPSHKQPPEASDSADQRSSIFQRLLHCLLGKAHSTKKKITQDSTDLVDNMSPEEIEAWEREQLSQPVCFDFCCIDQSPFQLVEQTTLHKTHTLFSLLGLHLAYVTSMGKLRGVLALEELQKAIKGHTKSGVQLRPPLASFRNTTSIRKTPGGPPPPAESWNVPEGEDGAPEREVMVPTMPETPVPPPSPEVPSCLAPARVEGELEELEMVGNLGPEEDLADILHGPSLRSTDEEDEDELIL
* hit, by the source's call; i = inactive; . = not tested or not shown. Sampled rows, rich in hits. Any-hit rate of the full collection: about 1.3%.

SMILES | DAGLB inh | TMEM16A act | MT1-MMP act inh | TMEM16A inh | TMEM16A reconf | HEK293 Ca mobil | YFP-HEK293 quench | ClC-1 rat inh
Cc1cccc2nc(-c3cccnc3)c(Nc3ccccc3)n12 | 2.6 | i | 0.2 | 100* | 35.0%* | i | -0.985 | -25.5
COc1cc2ccccc2cc1C(=O)Nc1ccccc1Cl | -15.3 | i | -4.8 | 100* | 70.0%* | i | -0.771 | -16.0
Cc1c(C(=O)N2CCC(C)(C(=O)NS(=O)(=O)C3CC3)C2)oc2ccccc12 (stereo not given) | . | . | 1.1 | . | . | . | . | .
COc1ccccc1Nc1nnc(SCC(=O)c2c(N)n(C3CC3)c(=O)[nH]c2=O)s1 | 0.0 | i | 3.3 | . | . | . | . | .
COCCn1c(C)cc(C(=O)CSc2ncn[nH]2)c1C | 2.6 | i | 2.2 | 100* | i | i | -1.14 | -7.0
O=C(CCS(=O)(=O)c1ccccc1)N1CCN(c2cccc(C(F)(F)F)c2)CC1 | 1.0 | i | -4.4 | 25* | i | i | -1.05 | -15.0
CC(C)C[C@H](NC(=O)c1nc[nH]c1C(=O)N1CCC(C)CC1)C(=O)OC(C)(C)C | -5.0 | i | -2.5 | i | . | . | . | .
Cc1occc1C(=O)NNC(=O)Nc1ccc(F)cc1F | -1.1 | i | -3.3 | i | . | . | . | .
Cc1ccccc1Cn1ccc(NC(=O)c2cnn3c2NC(c2ccccc2)CC3C(F)(F)F)n1 (stereo not given) | 2.6 | i | -21.2 | 25* | i | i | -1.09 | -6.0
CCN(Cc1nc2ccccc2c(=O)[nH]1)C(=O)c1cc2c(s1)CCCCC2 | -3.1 | i | 9.6 | . | . | . | . | .
Cc1cccc(C)c1NC(=O)C1(C)CN(S(C)(=O)=O)CC(=O)N1Cc1ccco1 (stereo not given) | . | . | -0.3 | . | . | . | . | .
CCOC1=C2[C@H](c3ccccc3)N(S(=O)(=O)c3ccc(C)cc3)C(C(C)(C)C)[C@H]2n2c(=O)n(-c3ccccc3)c(=O)n2C1 (stereo not given in full) | . | . | 1.4 | . | . | . | . | .
CCCc1nc2c(sc3nc4c(cc32)COC(C)(C)C4)c(=O)n1Cc1ccco1 | 2.1 | i | -23.2 | 25* | 47.0%* | i | -1.15 | -13.0
COc1cccc(C(=O)NC(=S)Nc2ccc3c4c(cccc24)CC3)c1 | -21.4 | i | -9.0 | i | i | i | -0.523 | -5.5
CC(=O)N1c2ccc(S(=O)(=O)N(C)CC(=O)NCc3ccc(C)cc3)cc2CC1C (stereo not given) | 4.4 | i | -1.9 | i | . | . | . | .
CCN(C(=O)COC(=O)c1cccc(S(=O)(=O)NCc2ccccc2)c1)c1ccccc1 | 3.2 | i | 2.0 | . | . | . | . | .
COc1ccc2[nH]cc(CCNS(=O)(=O)c3ccccc3)c2c1 | 0.3 | i | 2.9 | i | . | . | . | .
Cc1ccc(C(c2nnnn2C2CCCCC2)N(C)C2CCCCC2)cc1 (stereo not given) | -7.1 | i | -14.0 | 25* | i | i | -1.12 | -8.0
C/C(=N\NC(=O)CSc1nc(C)[nH]c1[N+](=O)[O-])c1ccc(F)cc1 | -0.9 | i | 4.2 | 100* | i | i | -0.929 | -3.0
CCCN(C(=O)c1nc2nc(C)cc(C)n2n1)c1c(N)n(Cc2ccccc2)c(=O)[nH]c1=O | 1.6 | i | -4.6 | . | . | . | . | .
COC(=O)c1cc(S(=O)(=O)NCCc2ccc(Cl)cc2)c[nH]1 | -5.2 | i | -4.3 | i | . | . | . | .
CCOc1ccc(CONS(=O)(=O)c2ccc(NC(C)=O)cc2)cc1Cl | -0.9 | i | -3.7 | 25* | 23.0%* | i | -1.08 | -7.5
COC(=O)N(C)c1nc2ccccc2s1 | -1.6 | i | 1.9 | i | . | . | . | .
Cc1ccc(S(=O)(=O)Nc2ccc3c(c2)ncn3C(C)(C)C)cc1 | 0.2 | i | 3.4 | i | . | . | . | .
Nc1cc(N)nc(SCC(=O)NC2CCCCCCC2)n1 | 0.7 | i | -2.3 | . | . | . | . | .
SMILES | DAGLB inh | TMEM16A act | MT1-MMP act inh | TMEM16A inh | TMEM16A reconf | HEK293 Ca mobil | YFP-HEK293 quench | ClC-1 rat inh
Cc1ccccc1OCC(=O)OCC(=O)NC1CC1 | -1.2 | i | 5.0 | . | . | . | . | .
CCN(CC)C(=O)c1[nH]cnc1C(=O)Nc1ccccc1F | -2.5 | . | -0.6 | . | . | . | . | .
COC(=O)C(C)(C)ONC(=O)Nc1ccccc1Br | -2.0 | i | -0.3 | 25* | i | i | -1.08 | -12.5
CCCOc1ccccc1Cn1c(=O)oc2ccc(C)cc21 | -9.6 | i | -3.3 | 100* | i | i | -1.14 | -10.0
C=CCNc1nc(NCCOc2ccccc2Cl)c2sc(-c3ccccc3)cc2n1 | . | . | -5.1 | . | . | . | . | .
CCCN1CCN(CCCNC(=O)c2ccc3nc(N4CCCCC4)sc3c2)CC1 | -1.7 | i | 2.8 | i | . | . | . | .
O=C(OCc1ccccn1)c1ccc(COc2ccc3ccccc3c2)o1 | -5.3 | i | 3.9 | 25* | 32.5%* | i | -1.09 | -2.0
CC(=O)c1cccc(NC(=O)Nc2ccc3c(c2)N(C)C(=O)CS3)c1 | 0.4 | i | -11.6 | 25* | 34.5%* | i | -1.05 | -15.0
Cc1ccc(SC[C@H](C)CN2CC[C@H](C(C)(C)C)CCC2=O)cc1 | -16.8 | i | -2.5 | 100* | 38.0%* | i | -0.894 | -0.5
COc1ccc(S(=O)(=O)Nc2ccc3c(c2)n(C)c(=O)n3C)cc1C | 0.7 | i | 3.2 | i | . | . | . | .
CC(C)CC(N)c1csc(NC(=O)c2cc(C(C)(C)C)nn2Cc2ccccc2)n1 (stereo not given) | . | . | -2.6 | . | . | . | . | .
CCOC(=O)c1ccccc1NC1c2ccccc2C(=O)N1c1cc(C)ccn1 (stereo not given) | -7.8 | i | -2.8 | 100* | i | i | -0.978 | -0.5
CCOC(=O)c1c(NC(=O)COC(=O)C2CC2C)sc(C)c1C (stereo not given) | -24.4 | i | 3.4 | 25* | i | i | -1.08 | -5.0
CCOP(=O)(c1ccc(N(C)C)cc1)C(O)c1ccccc1OC (stereo not given) | 1.3 | i | 2.4 | 100* | i | i | -1.16 | -11.5
CC(C)c1nnc(SCC(=O)N2CCc3ccccc32)n1C | 0.9 | i | -1.4 | 100* | i | i | -1.01 | -3.0
CC1CN(C(=O)CCC(=O)N2CCN(c3cccc(C(F)(F)F)c3)CC2)c2ccccc2O1 (stereo not given) | -1.9 | i | -0.2 | 25* | 20.0%* | i | -0.946 | -3.5
COc1ccc(N2CCn3c2nc2c3c(=O)n(CCCc3ccccc3)c(=O)n2C)c(OC)c1 | 1.3 | i | 0.8 | 100* | 22.5%* | i | -1.2 | -13.5
O=C(Cn1nc(-c2ccccc2)nc1-c1ccccc1)OC1CCCCC1 | -13.2 | i | -6.6 | 100* | i | i | -1.02 | -9.5
